Measurements from ChEMBL document CHEMBL1142827, “The identification and optimization of a N-hydroxy urea series of flap endonuclease 1 inhibitors” (Bioorg Med Chem Lett, 2005).

What was measured:
Type in all cases: functional, Homo sapiens
[1] = test system: T-24; assay: Percent of viable cells by survival assay (colony forming) in T24 bladder carcinoma cells at 3 uM in the presence of 110 uM MMS
Method in brief: (§1)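 Colony-forming survival assay in T24 bladder carcinoma cells. Compound was given alongside DMSO alone or methyl methanesulfonate (MMS) at 110, 150 or 200 μM. Survival is expressed relative to the DMSO-only control, set at 100. Values are the average of two independent experiments.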

[2] = test system: T-24; assay: Percent of viable cells by survival assay (colony forming) in T24 bladder carcinoma cells at 3 uM in the presence of DMSO; method in brief: as §1
[3] = test system: T-24; assay: Percent of viable cells by survival assay (colony forming) in T24 bladder carcinoma cells at 1 uM in the presence of 110 uM MMS; method in brief: as §1
[4] = test system: T-24; assay: Percent of viable cells by survival assay (colony forming) in T24 bladder carcinoma cells at 1 uM in the presence of DMSO; method in brief: as §1
[5] = test system: T-24; assay: Percent of viable cells by survival assay (colony forming) in T24 bladder carcinoma cells at 1 uM in the presence of 200 uM MMS; method in brief: as §1
[6] = test system: T-24; assay: Percent of viable cells by survival assay (colony forming) in T24 bladder carcinoma cells at 1 uM in the presence of 150 uM MMS; method in brief: as §1
[7] = test system: T-24; assay: Percent of viable cells by survival assay (colony forming) in T24 bladder carcinoma cells at 3 uM in the presence of 150 uM MMS; method in brief: as §1
[8] = test system: T-24; assay: Percent of viable cells by survival assay (colony forming) in T24 bladder carcinoma cells at 3 uM in the presence of 200 uM MMS; method in brief: as §1

COc1cc(Cn2c(=O)n(O)c(=O)c3c(C)csc32)cc2c1OCO2
Viable cells [1]: 11%
Viable cells [2]: 86%
Viable cells [3]: 24%
Viable cells [4]: 100%
Viable cells [5]: 2%
Viable cells [6]: 12%
Viable cells [7]: 6%
Viable cells [8]: 0%

O=c1c2sccc2n(CC2COc3ccccc3O2)c(=O)n1O (stereo unspecified)
Viable cells [1]: 11%
Viable cells [2]: 87%
Viable cells [3]: 18%
Viable cells [4]: 96%
Viable cells [5]: 4%
Viable cells [6]: 6%
Viable cells [7]: 5%
Viable cells [8]: 4%
